This note sets out measurements from the EternaBench riboswitch data.

For the data set, the system named is MS2 coat protein. Description: apparent Kd, MS2 coat protein; higher = weaker binding; RNA-MaP array; tryptophan 2.4 mM where present. Summed up:
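Green signal was scaled to red-channel RNA signal and control-cluster median Fmax, and the apparent Kd was taken as the median of filtered per-cluster binding-curve fits. The binding series used SNAP-549-labelled MS2 coat protein from 0.7 or 1.5 nM, doubling to 3 µM, on designs transcribed by stalled E. coli RNA polymerase on Illumina sequencing-chip clusters. Each series ran without and then with constant ligand in 100 mM Tris-HCl pH 7.5, 80 mM KCl, 4 mM MgCl2, BSA, DTT, yeast tRNA and Tween-20.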

[1] abbreviates: designed as: OFF switch for tryptophan, no ligand.
The mark [2] stands for this setting: ligand present: tryptophan, designed as: OFF switch for tryptophan.
Where [3] appears, read: designed as: ON switch for tryptophan, no ligand.
Where [4] appears, read: ligand present: tryptophan, designed as: ON switch for tryptophan.

In general, apparent Kd refers to the concentration giving half-maximal binding under the conditions of the assay.

For “ACCUGCGUUUGUUUCUUUCUGACGCAGGUUCGAGGACCGGUACGGCCGCCACUCGGACAUGAGGAUCACCCAUGUUUGACAUGGG”, the “apparent Kd” value is, setting by setting: under setting [1], 57.3 nM; under setting [2], 17.3 nM.

“GUUAUUAGAAAACUAAUAACAGUGGGUGAACGAGGACCGGUACGGCCGCCACUCGGACAUGAGGAUCACCCAUGUCCAUGUGAAA”: the “apparent Kd” value was 15.4 nM under setting [1] and 32.7 nM under setting [2].

Take “AGCCACUCGAACAUGGGUGACGAGUGGCAACGAGGACCGGUACGGCCGCCACUCGAAUAAACAUGAGGAUCACCCAUGUACAAAU”: the “apparent Kd” value by setting is: under setting [3], 292 nM; under setting [4], 214 nM.

Regarding “AGAGUCUAGUCGGCCGCCACUCAUGUCCAAUGGACAUGAGGAUCACCCAUGUACCGAAGGUACAUGAGGACCGGGACUGGACUCA”, the “apparent Kd” value came out at 153 nM under setting [3] and 11.7 nM under setting [4].

As for “GAUAUACGUGCGGCCGCCACUGAGUGGCGGGCGUGUCGAGUUACAUGAGGAUCACCCAUGUCACUCAGGACCGGGCACGGAAUUU”, the “apparent Kd” value is, setting by setting: under setting [1], 9.98 nM; under setting [2], 11.4 nM.

Consider “GGCUAUACUACGGCCGCCACUGAACAUGAGGAUCACCCAUGUAAUGUUCAGAUUUUUUUUUUUUACAGGACCGGGUAGAAUUGCC”, for which the “apparent Kd” value was 195 nM under setting [3] and 104 nM under setting [4].

In the case of “AACAUGAGGAUCACCCAUGUGUCCUCGAAACGAGGACCGGUACGGCCGCCACUCGGCGUAUGUUGACGAAAAGUCAGCAUACGCA”, the “apparent Kd” value by setting is: under setting [1], 192 nM; under setting [2], 737 nM.

For the sequence “UUAAUUAUUGAAUCGUAUUGGUAUUAAGAACGAGGACCGGUACGGCCGCCACUCGUGAUAUACAUGAGGAUCACCCAUGUUAGCA”, the “apparent Kd” value is, setting by setting: under setting [3], 14.8 nM; under setting [4], 14 nM.

Take “GGUGGACUUUCGGCCGCCACUGAGAGAGUCGUGUGAACAUGAGGAUCACCCAUGUAAUAUAUAUACAGGACCGGGAGGGUUGUCC”: the “apparent Kd” value by setting is: under setting [1], 15.9 nM; under setting [2], 15.9 nM.

Take “AGCACUGUGACGGCCGCCACUACAUAACAUGGGUGGUCAGGUUCAUUACAUGAGGAUCACCCAUGUAGGACCGGGUCUCAGUGCA”: the “apparent Kd” value was found to be 10.1 nM under setting [1] and 8.35 nM under setting [2].

In the case of “CACGAAAGAUCGGCCGCCACUAUUUGAUGUGUUCUUUCACAUGAGGAUCACCCAUGUUCUUAUUUUAGGACCGGGAUUGAGCGUG”, the “apparent Kd” value was 94.8 nM under setting [1] and 69.3 nM under setting [2].

As to “CACGAAAGAUCGGCCGCCACUCAUGUUUCUUACAUGAGGAUCACCCAUGUAUUUUCUUUCUUUUAGAGGACCGGGAUUGAGCGUG”, the “apparent Kd” value stood at 155 nM under setting [3] and 29.8 nM under setting [4].

For “UCGUUGAAGUCGGCCGCCACUGAACUCAUGUUCAACAUGAGGAUCACCCAUGUACCUUAUUUUAACAGGACCGGGACUUUGACGA”, the “apparent Kd” value is, setting by setting: under setting [1], 167 nM; under setting [2], 156 nM.

“CCUCAAUAGACGGCCGCCACUGAAACAUGAGGAUACAUGAGGAUCACCCAUGUGGGUGUGUUACGCAGGACCGGGUCAAGACCCG”: the “apparent Kd” value was determined as 207 nM under setting [3] and 336 nM under setting [4].

Turning to “AGCACUGUGACGGCCGCCACUAUAUUAGGGUGGUCAGGUUCAUAAAUACAUGAGGAUCACCCAUGUAGGACCGGGUCUCAGUGCA”, the “apparent Kd” value reads like this: under setting [1], 9.48 nM; under setting [2], 9.88 nM.

For “GGGUGGUAGGCGGCCGCCACUGAUUUUCAUUCCUGGAUGACAUGAGGAUCACCCAUGUUUACGGGCAGGACCGGGCCUGCUGUGG”, the “apparent Kd” value under setting [3] is 57.3 nM and the “apparent Kd” value under setting [4] was 46.5 nM.

As to “UAACAUGAGGAUCACCCAUGUUUAGAAGAACGAGGACCGGUACGGCCGCCACUCGAAAAGUGGAAGAAAAGAGGGAUAGAAUGAU”, the “apparent Kd” value under setting [3] was found to be 12.2 nM and the “apparent Kd” value under setting [4] is 12.6 nM.

On to “UAAACUACACAUGAGGAUCACCCAUGUGGCCGAGGACCGGUACGGCCGCCACUCGUGUGUUAAUAAUAGAACUGCAAGGUUCUGU”, for which the “apparent Kd” value reads like this: under setting [3], 183 nM; under setting [4], 75.2 nM.

As to “UAAUAAGUACCGGUCCUCAGAUCCUCAUGACGAGGACCGGUACGGCCGCCACUCGAAACAUGAGGAUCACCCAUGUAAUAAUAAC”, the “apparent Kd” value is 27.4 nM under setting [1] and 19.4 nM under setting [2].

As for “AAUACCGGAUCGGCCGCCACUGGUUGGCCCUGUGUACAUGAGGAUCACCCAUGUCCAUCCCAGACCAGGACCGGGAUCUUUGUGU”, the “apparent Kd” value reads like this: under setting [3], 15.8 nM; under setting [4], 10.4 nM.

“CGCACAUGAGGAUCACCCAUGUGAGGGCGUCGAGGACCGGUACGGCCGCCACUCGCAGGACAUGAGGAUCACCCAUGUGCCGCCG”: the “apparent Kd” value reads like this: under setting [3], 116 nM; under setting [4], 57.2 nM.

Turning to “AGAAUAUAGUCGGCCGCCACUCUACAUACAUGAGGAUCACCCAUGUUUACAUAGUGAAUAUACAUGAGGACCGGGACAUAGGCAU”, the “apparent Kd” value by setting is: under setting [3], 21.8 nM; under setting [4], 13.4 nM.

Regarding “GCUGCAGCUACGGCCGCCACUGUUACGUGAGACAUGAGGAUCACCCAUGUUGAUGUUUUACGGUAUAGGACCGGGUAGUUGUAGU”, the “apparent Kd” value was 9.7 nM under setting [1] and 13.4 nM under setting [2].

In the case of “CGAAUAUAGACGGCCGCCACUCUACAAACAUGAGGAUCACCCAUGUUCACAUAGUGGAAACACAUGAGGACCGGGUCAUAGGCUU”, the “apparent Kd” value was 22.6 nM under setting [3] and 17.1 nM under setting [4].
